From PubChem
PGC1a acetyl inh = lowers PGC1a acetylation signal in U2OS cells; AlphaScreen anti-acetyl-lysine; with virally co-expressed GCN5 acetyltransferase; inhibition, % at 15.6 µM; 350,000 compounds, 0.17% hits; AID 651687;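 active = every replicate shows inhibition of at least 40%; inconclusive = mean inhibition at least 40% but some replicate below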;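 note: 0% = neutral control wells and 100% = positive control wells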
MLL AF4-AF9 inh = blocks AF4 peptide binding to human AF9. AlphaScreen, biotin-AF4 peptide binding to FLAG-AF9. inhibition, % at 10 µM. 350,000 compounds, 0.47% hits. AID 651704;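 active = every replicate reaching a set inhibition limit, whatever the replicate mean, cut at about 25% in these data; inconclusive = mean inhibition reaches that limit but some replicates miss it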;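 note: 0% = plate neutral control median and 100% = total signal loss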
Target sequence (P42568 whole entry, looked up): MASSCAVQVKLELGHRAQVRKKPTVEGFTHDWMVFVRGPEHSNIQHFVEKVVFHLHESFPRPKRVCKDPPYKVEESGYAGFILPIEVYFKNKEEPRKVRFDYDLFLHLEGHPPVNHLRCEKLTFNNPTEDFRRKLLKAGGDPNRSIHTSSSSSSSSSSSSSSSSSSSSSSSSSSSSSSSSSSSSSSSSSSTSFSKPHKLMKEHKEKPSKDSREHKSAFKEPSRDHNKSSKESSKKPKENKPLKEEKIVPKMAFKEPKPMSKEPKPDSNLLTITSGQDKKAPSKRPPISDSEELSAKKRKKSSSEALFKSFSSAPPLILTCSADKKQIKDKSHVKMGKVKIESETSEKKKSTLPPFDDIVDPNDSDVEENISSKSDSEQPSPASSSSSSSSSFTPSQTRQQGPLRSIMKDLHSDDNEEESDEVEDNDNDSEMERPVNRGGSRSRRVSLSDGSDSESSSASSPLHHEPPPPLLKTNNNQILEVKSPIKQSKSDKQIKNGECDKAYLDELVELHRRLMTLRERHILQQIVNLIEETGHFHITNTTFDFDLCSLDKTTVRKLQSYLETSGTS
EWS-Fli inh = EWS/Fli transcriptional activity inhibition; 350,000 compounds, 0.67% hits; A673 NR0B1-luciferase reporter, viability-normalised; AID 651661; inhibition, % at 12.6 µM;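 active = mean inhibition of at least 50% after viability correction, with every replicate also passing that limit; inconclusive = mean reaches 50% but only one of two replicates passes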;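 note: firefly luciferase signal divided by Alamar Blue viability fluorescence both relative to DMSO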
INS-1E GSIS act = primary screen for activators of insulin secretion dependent on glucose, INS-1E cells, GLuc reporter luminescence. activation, % at 16.6 µM. AID 743287. INS-1E GLuc reporter insulin secretion, 2-3 h. 370,000 compounds, 0.61% hits;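 active = lowest replicate activation of at least 40%, so every replicate reaches that level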;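 note: 0% = median of neutral control wells and 100% = median of IBMX positive control wells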
PAX8 inh HTS = inhibitors of PAX8 transcriptional activity in RMG-I cells | RMG-I TPO-luciferase reporter, SteadyGlo, 24 h | 360,000 compounds, 1.2% hits | inhibition, % at 12.6 µM;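 active = mean replicate inhibition at least 60% with every replicate also reaching 60%; inconclusive = only one of the two criteria is met; inactive = mean below 60% and not all replicates reaching 60%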;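 note: luciferase light reporting Pax8 driven TPO promoter activity; plate controls were median of neutral control wells for no effect and mitoxantrone controls for full effect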
Xi reactivation = activators of X-chromosome reactivation in mouse fibroblasts | XiGFP mouse fibroblasts, % GFP-positive cells imaging, 3 d; cells co-treated with 5-aza-dC sensitizer; scaled so ellipticine positive control = 100% | activation, % at 7.58 µM | 360,000 compounds, 0.055% hits;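 active = mean normalized replicate activation at least 10% and every replicate at or above 10%; inconclusive = only one of the two criteria met; inactive = mean below 10% and not all replicates reach 10%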;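 note: 0% = median of on-plate neutral control wells and 100% = ellipticine 6 µM median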
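Material: XiGFP fibroblasts, SV40-immortalized. Buffer or medium: DMEM plus 5-aza-dC sensitizer. Compound: single concentration per compound, delivered by pin transfer. Times: 3 days compound exposure. Controls: ellipticine 6 µM.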
Active calls of the source: *; ? = inconclusive; · = no result given; ! = a repeat was not active. Rows were chosen to be rich in hits. Some 2.1% of all compounds tested hit in one or more screens of this group.

SMILES	PGC1a acetyl inh	MLL AF4-AF9 inh	EWS-Fli inh	INS-1E GSIS act	PAX8 inh HTS	Xi reactivation
COc1cc(NC(=O)c2ccc([N+](=O)[O-])o2)ccc1NC(=O)c1ccco1	16	1	·	12	90*	0
COc1ccc(NC(=O)N2CCCCN3[C@@H](CO)[C@@H](c4ccc(C#Cc5ccccc5)cc4)[C@@H]3C2)cc1	-44	21	1	·	111*	·
COc1ccc(/C=N/n2c(-c3ccco3)nc3ccccc3c2=O)cc1	33	·	·	7	·	·
OCCNc1nc(-c2ccccc2)c2cc(Br)ccc2n1	8	0	13	59*	20	0
C=CCn1c(C)csc1=Nc1ccccc1C	·	27*	-34	-1	-50	0
Oc1ccc(C[C@@H](CN2CCC[C@@H]2CN2C(=S)NC[C@@H]2Cc2ccccc2)N2C[C@H](Cc3ccccc3)N(CCc3ccccc3)C2=S)cc1	-7	-1	16	24	20	0
CCCCCCCCN1C(=O)[C@@H](CC(=O)N2CCN(C(=O)c3ccco3)CC2)C[C@@]2(C(=O)OC)C1=C[C@H](C1CCCC1)O[C@@H]2C	·	-3	18	54*	73*	0
COc1ccc(NC(=O)CCS(=O)(=O)c2ccccc2Cl)cc1S(=O)(=O)Nc1ccc(Cl)cc1	·	·	57*	-18	31	0
O=C(c1cccc(F)c1)N1CCCCN2[C@H](C1)[C@H](c1ccc(-c3ccc(F)cc3)cc1)[C@@H]2CO	7	·	-7	·	-4	·
CCC(=O)N1C[C@@H]2[C@H](c3ccccc31)[C@@H](CO)N2Cc1ccccc1F	0	-2	-6	0	7	0
COc1ccc2c3c([nH]c2c1)[C@@H](CO)N(C(=O)CC1CC1)CC31CCN(Cc2cncnc2)CC1	·	·	·	-16	·	1
O=C(Nc1cccc(F)c1)N[C@@H]1CC[C@@H](CCNS(=O)(=O)c2cccc(Cl)c2)O[C@@H]1CO	-9	0	-1	-27	107*	-1
CCOCC(=O)Nc1nnc(C)s1	·	·	·	·	-4	·
CN1[C@@H]2c3ccc(-c4ccncc4)c(=O)n3C[C@@H]2[C@@H](CO)[C@@H]1C(=O)N1CCc2ccccc2C1	·	-2	4	-9	0	0
Cc1noc(C)c1S(=O)(=O)Nc1ccc2c(c1)C(=O)N([C@H](C)CO)C[C@@H](C)[C@H](CN(C)C(=O)Nc1ccc(C(F)(F)F)cc1)OCCCC[C@@H](C)O2	6	-1	12	2	87*	-1
C[C@H]1CN([C@@H](C)CO)S(=O)(=O)c2ccc(C#Cc3ccc(F)cc3)cc2O[C@@H]1CN(C)C(=O)CN(C)C	-33	19	67*	10	·	0
O=C1OC(c2ccccc2)=C/C1=C/N1CCOCC1	4	5	-47	10	·	·
C[C@@H]1CN([C@H](C)CO)C(=O)c2cc(NC(=O)Nc3cccc4ccccc34)ccc2O[C@@H](C)CCCCO[C@@H]1CN(C)S(=O)(=O)c1cccs1	1	·	1	9	-5	0
O=C(Nc1nc(-c2ccccn2)cs1)c1ccccc1-n1cnnn1	43*	5	-3	1	59	0
O=C(Nc1ccc([N+](=O)[O-])cn1)c1cc(-c2cccc(Br)c2)nc2ccccc12	·	2	3	-8	115*	0
CCCCOC(=O)c1cc(=O)[nH]c2ccccc12	3	0	-6	58*	·	·
FC(F)(F)c1cc(-c2ccccc2)nc(-n2cc(Cl)cn2)n1	-9	4	14	51*	3	0
COc1ccc(N2CCN(C(c3cccs3)C(C)NC(=O)C(=O)N3CCOCC3)CC2)cc1 (centres undefined)	6	0	1	79*	-4	0
COc1ccc(S(=O)(=O)N(C)C[C@@H]2OCCCC[C@@H](C)Oc3ccc(NS(=O)(=O)c4ccc(Cl)cc4)cc3C(=O)N([C@@H](C)CO)C[C@H]2C)cc1	·	-4	12	-8	66*	0
Cc1[nH]c2ccc(C(C)C)cc2c1CC(=O)O	76*	0	3	-10	15	0
SMILES	PGC1a acetyl inh	MLL AF4-AF9 inh	EWS-Fli inh	INS-1E GSIS act	PAX8 inh HTS	Xi reactivation
COc1ccc(C(=O)CCN2CCN(c3ccccc3OC)CC2)cc1	5	14	-4	-23	83*	0
CCCCNC(=S)Nc1ccc(Cl)cc1	·	-1	78*	-6	-29	0
O=C(C[C@@H]1C[C@@H]2c3cc(NC(=O)Cc4ccncc4)ccc3O[C@@H]2[C@H](CO)O1)NCc1ccc(-c2ccccc2)cc1	-5	-1	11	-1	102*	0
COc1ccc(/C=C2/CCc3ccccc3C2=O)cc1OC	7	·	·	11	-76	0
Cc1cc(Cl)n2c(nc3ccccc32)c1C#N	·	0	24	-10	55	0
COCC(=O)Nc1ccc2c(c1)C(=O)N(C)[C@H]1CC[C@H](CC(=O)NCC3CC3)O[C@H]1CO2	-5	1	5	3	4	0
O=C(/C=C/Nc1cccc(F)c1)c1ccco1	-7	·	·	-10	·	·
Cc1ccccc1-c1ccc([C@H]2[C@@H](CO)N3CCCCN(S(=O)(=O)c4cn(C)cn4)C[C@H]23)cc1	-4	1	·	-15	-4	0
CCOC(=O)C(C)Oc1cccc2c(=O)n(CC(=O)Nc3ccc4c(c3)OCCO4)ccc12 (centres undefined)	-1	45*	30	·	-32	0
C[C@@H]1CN([C@@H](C)CO)C(=O)Cc2cc(NC(=O)CCCCCC(=O)Nc3ccccc3N)ccc2O[C@@H]1CN(C)Cc1ccc(C(F)(F)F)cc1	0	-1	34	15	90*	-1
COc1cc(OC)c2c(-c3cccc(-c4cccc(C)c4)c3)cc(=O)oc2c1	-60	-16	54*	18	27	0
